In ChEMBL document CHEMBL1156710, “Design, synthesis and characterization of some bioactive conjugates of curcumin with glycine, glutamic acid, valine and demethylenated piperic acid and study of their antimicrobial and antiproliferative properties” (2008):
Converted amounts (≈) assume the structure as drawn. The source made the active and inactive calls. The calls are words filed in the database; no cut-off is given here.

Tests used:
[1] = test system: Klebsiella aerogenes; assay: Antibacterial activity against Klebsiella aerogenes after 18 hrs by broth microdilution susceptibility test; format: functional
Outline: (§1)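 Broth microdilution in Mueller-Hinton broth at pH 7.4. Inoculum came from a broth culture grown 4–6 h to log phase. Compound dilutions were […]. Tubes were shaken and incubated at 37 °C for 18 h, then read for turbidity. MIC is the lowest concentration with no turbidity. Each test was run in triplicate and MICs come from at least two repetitions.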

[2] = test system: Micrococcus; assay: Antibacterial activity against Micrococcus after 18 hrs by broth microdilution susceptibility test; format: functional; outline: as §1
[3] = test system: Micrococcus; assay: Antibacterial activity against Micrococcus at 10 umol/ml after 24 hrs by Kirby-Bauer's disk diffusion assay; format: functional
Outline: (§2)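 Kirby-Bauer disc diffusion. Compounds were dissolved in acetone and serially diluted. Sterile 6 mm discs were soaked in the solutions and dried. 1 ml of bacterial broth culture was spread on Mueller-Hinton agar plates and the discs were placed aseptically. Plates were incubated upright at 37 °C for 24 h and the inhibition zone was measured with a scale.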

[4] = test system: Enterobacter cloacae; assay: Antibacterial activity against Enterobacter cloacae after 18 hrs by broth microdilution susceptibility test; format: functional; outline: as §1
[5] = test system: Escherichia coli; assay: Antibacterial activity against Escherichia coli at 20 umol/ml after 24 hrs by Kirby-Bauer's disk diffusion assay; format: functional; outline: as §2
[6] = test system: Staphylococcus saprophyticus; assay: Antibacterial activity against Staphylococcus saprophyticus after 18 hrs by broth microdilution susceptibility test; format: functional; outline: as §1
[7] = test system: Micrococcus; assay: Antibacterial activity against Micrococcus at 20 umol/ml after 24 hrs by Kirby-Bauer's disk diffusion assay; format: functional; outline: as §2
[8] = test system: Enterobacter cloacae; assay: Antibacterial activity against Enterobacter cloacae at 20 umol/ml after 24 hrs by Kirby-Bauer's disk diffusion assay; format: functional; outline: as §2
[9] = test system: Escherichia coli; assay: Antibacterial activity against Escherichia coli after 18 hrs by broth microdilution susceptibility test; format: functional; outline: as §1
[10] = test system: Staphylococcus saprophyticus; assay: Antibacterial activity against Staphylococcus saprophyticus at 10 umol/ml after 24 hrs by Kirby-Bauer's disk diffusion assay; format: functional; outline: as §2
[11] = test system: Staphylococcus saprophyticus; assay: Antibacterial activity against Staphylococcus saprophyticus at 20 umol/ml after 24 hrs by Kirby-Bauer's disk diffusion assay; format: functional; outline: as §2
[12] = test system: Candida albicans; assay: Antifungal activity against Candida albicans at 20 umol/ml after 48 hrs; format: functional
Outline: (§3)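 Clinical fungal isolates were subcultured on Sabouraud dextrose agar. For the inoculum, cultures were grown on Sabouraud dextrose agar for 48 h at 37 °C. Conidia were dislodged into sterile saline, the suspension was brought to 5 ml, and the microconidia were counted. This suspension was swabbed over Sabouraud dextrose agar plates poured 5 mm deep, and excess was decanted. Sterile 6 mm discs were charged with compound.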

[13] = test system: Klebsiella aerogenes; assay: Antibacterial activity against Klebsiella aerogenes at 20 umol/ml after 24 hrs by Kirby-Bauer's disk diffusion assay; format: functional; outline: as §2
[14] = test system: KB; assay: Antiproliferative activity against human KB cells after 48 hrs by MTT assay; format: functional, cell-based
Outline: (§4)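 KB and HeLa cells were grown in DMEM with 10% heat-inactivated fetal calf serum and penicillin-streptomycin at 37 °C, 5% CO2. Cells were seeded at 5×10³ per well. After 16 h the medium was replaced with medium containing compound diluted from stock. MTT (from a 5 mg/ml 10× stock) was added for 4 h at 37 °C. Crystals were dissolved in DMSO and OD read at 570 nm, 48 h after treatment.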

[15] = test system: HeLa; assay: Antiproliferative activity against human HeLa cells after 48 hrs by MTT assay; format: functional, cell-based; outline: as §4
[16] = test system: Enterobacter cloacae; assay: Antibacterial activity against Enterobacter cloacae at 5 umol/ml after 24 hrs by Kirby-Bauer's disk diffusion assay; format: functional; outline: as §2
[17] = test system: Enterobacter cloacae; assay: Antibacterial activity against Enterobacter cloacae at 10 umol/ml after 24 hrs by Kirby-Bauer's disk diffusion assay; format: functional; outline: as §2
[18] = test system: Escherichia coli; assay: Antibacterial activity against Escherichia coli at 10 umol/ml after 24 hrs by Kirby-Bauer's disk diffusion assay; format: functional; outline: as §2
[19] = test system: Micrococcus; assay: Antibacterial activity against Micrococcus at 5 umol/ml after 24 hrs by Kirby-Bauer's disk diffusion assay; format: functional; outline: as §2
[20] = test system: Penicillium chrysogenum; assay: Antifungal activity against Penicillium notatum at 20 umol/ml after 48 hrs; format: functional; outline: as §3
[21] = test system: Candida parapsilosis; assay: Antifungal activity against Candida parapsilosis at 20 umol/ml after 48 hrs; format: functional
Outline: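 Clinical isolates from diagnosed patients, subcultured on Sabouraud dextrose agar slants at 30 °C for 10–12 days. Inoculum from 48 h SDA cultures at 37 °C, dislodged into sterile saline and brought to 5 ml. Suspension swab-spread on SDA plates poured 5 mm deep, excess decanted. Sterile 6 mm discs charged with compound. Fluconazole reference.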

[22] = test system: Aspergillus fumigatus; assay: Antifungal activity against Aspergillus fumigatus at 20 umol/ml after 48 hrs; format: functional; outline: as §3
[23] = test system: Candida albicans; assay: Antifungal activity against Candida albicans at 10 umol/ml after 48 hrs; format: functional; outline: as §3
[24] = test system: Penicillium chrysogenum; assay: Antifungal activity against Penicillium notatum at 10 umol/ml after 48 hrs; format: functional; outline: as §3
[25] = test system: Aspergillus fumigatus; assay: Antifungal activity against Aspergillus fumigatus at 10 umol/ml after 48 hrs; format: functional; outline: as §3
[26] = test system: Staphylococcus saprophyticus; assay: Antibacterial activity against Staphylococcus saprophyticus at 5 umol/ml after 24 hrs by Kirby-Bauer's disk diffusion assay; format: functional; outline: as §2

For `COc1cc(/C=C/C(=O)CC(=O)/C=C/c2ccc(OC(=O)[C@@H](N)C(C)C)c(OC)c2)ccc1OC(=O)[C@@H](N)C(C)C`, the Activity [1] was “inactive”, the MIC [2] was 10 mM (≈ 5670 µg/mL) and the “inhibition zone (IZ)” value [3] was 13 mm. The MIC [4] was 5 mM (≈ 2830 µg/mL), the “inhibition zone (IZ)” value [5] was 20 mm and the MIC [6] was 10 mM (≈ 5670 µg/mL). For the same compound, the “inhibition zone (IZ)” value [7] was 16 mm, the “inhibition zone (IZ)” value [8] was 20 mm and the MIC [9] was 5 mM (≈ 2830 µg/mL). The “inhibition zone (IZ)” value [10] was 12 mm and the “inhibition zone (IZ)” value [11] was 14 mm.
`COc1cc(/C=C/C(=O)CC(=O)/C=C/c2ccc(O)c(OC)c2)ccc1O` [CURCUMIN] was tested, and the Activity [1] was “inactive”, the “inhibition zone (IZ)” value [5] was 10 mm and the “inhibition zone (IZ)” value [12] was 15 mm. It also gave an MIC [9] of 20 mM (≈ 7370 µg/mL).
`COc1cc(/C=C/C(=O)CC(=O)/C=C/c2ccc(OC(=O)[C@@H](N)CCC(=O)O)c(OC)c2)ccc1OC(=O)[C@@H](N)CCC(=O)O` was tested, and the MIC [1] was 20 mM (≈ 12500 µg/mL), the MIC [2] was 5 mM (≈ 3130 µg/mL) and the “inhibition zone (IZ)” value [3] was 16 mm. For the same compound, the Activity [4] was “inactive”, the Activity [6] was “inactive” and the “inhibition zone (IZ)” value [7] was 18 mm. For the same compound, the “inhibition zone (IZ)” value [13] was 9 mm, the Activity [14] was “Active” and the Activity [9] was “inactive”. For the same compound, the Activity [15] was “Active”.
`COc1cc(/C=C/C(=O)CC(=O)/C=C/c2ccc(OC(=O)/C=C/C=C/c3ccc(O)c(O)c3)c(OC)c2)ccc1OC(=O)/C=C/C=C/c1ccc(O)c(O)c1` was tested, and the MIC [1] was 20 mM (≈ 14900 µg/mL), the MIC [2] was 10 mM (≈ 7450 µg/mL) and the “inhibition zone (IZ)” value [16] was 12 mm. For the same compound, the “inhibition zone (IZ)” value [3] was 12 mm, the MIC [4] was 5 mM (≈ 3720 µg/mL) and the “inhibition zone (IZ)” value [5] was 16 mm. For the same compound, the MIC [6] was 20 mM (≈ 14900 µg/mL), the “inhibition zone (IZ)” value [17] was 14 mm and the “inhibition zone (IZ)” value [7] was 16 mm. The “inhibition zone (IZ)” value [13] was 11 mm, the “inhibition zone (IZ)” value [12] was 16 mm and the “inhibition zone (IZ)” value [8] was 18 mm. For the same compound, the MIC [9] was 10 mM (≈ 7450 µg/mL) and the “inhibition zone (IZ)” value [11] was 10 mm.
`COc1cc(/C=C/C(=O)CC(=O)/C=C/c2ccc(OC(=O)[C@@H](N)C(C)C)c(OC)c2)ccc1O` [MONOVALINOYL CURCUMIN] was tested, and the MIC [1] was 5 mM (≈ 2340 µg/mL), the MIC [2] was 2.5 mM (≈ 1170 µg/mL) and the “inhibition zone (IZ)” value [3] was 20 mm. For the same compound, the MIC [4] was 2.5 mM (≈ 1170 µg/mL), the “inhibition zone (IZ)” value [5] was 13 mm and the Activity [6] was “inactive”. The “inhibition zone (IZ)” value [7] was 26 mm, the “inhibition zone (IZ)” value [13] was 18 mm and the “inhibition zone (IZ)” value [18] was 11 mm. For the same compound, the “inhibition zone (IZ)” value [8] was 25 mm, the MIC [9] was 10 mM (≈ 4680 µg/mL) and the “inhibition zone (IZ)” value [19] was 19 mm. The “inhibition zone (IZ)” value [20] was 12 mm.
In the case of `OC(Cn1cncn1)(Cn1cncn1)c1ccc(F)cc1F` [FLUCONAZOLE], the “inhibition zone (IZ)” value [21] is reported as 20 mm and the “inhibition zone (IZ)” value [12] is reported as 29 mm.
For `COc1cc(/C=C/C(=O)CC(=O)/C=C/c2ccc(OC(=O)CN)c(OC)c2)ccc1O` [MONOGLYCINOYL CURCUMIN], the MIC [1] was 5 mM (≈ 2130 µg/mL), the Activity [2] was “inactive” and the “inhibition zone (IZ)” value [22] was 25 mm. The Activity [4] was “inactive”, the “inhibition zone (IZ)” value [23] was 18 mm and the “inhibition zone (IZ)” value [5] was 12 mm. The Activity [6] was “inactive”, the “inhibition zone (IZ)” value [21] was 14 mm and the “inhibition zone (IZ)” value [13] was 18 mm. The “inhibition zone (IZ)” value [12] was 20 mm, the “inhibition zone (IZ)” value [24] was 16 mm and the MIC [9] was 20 mM (≈ 8510 µg/mL). For the same compound, the “inhibition zone (IZ)” value [25] was 20 mm and the “inhibition zone (IZ)” value [20] was 20 mm.
For `O=C(O)/C=C/C=C/c1ccc2c(c1)OCO2` [PIPERIC ACID], the MIC [1] was 20 mM (≈ 4360 µg/mL), the Activity [6] was “inactive” and the “inhibition zone (IZ)” value [13] was 8 mm. The Activity [9] was “inactive”.
In the case of `COc1cc(/C=C/C(=O)CC(=O)/C=C/c2ccc(OC(=O)CN)c(OC)c2)ccc1OC(=O)CN`, the Activity [1] is reported as “inactive”, the MIC [2] is reported as 10 mM (≈ 4820 µg/mL) and the “inhibition zone (IZ)” value [3] is reported as 13 mm. The Activity [4] was “inactive”, the Activity [6] was “inactive” and the “inhibition zone (IZ)” value [7] was 15 mm. The “inhibition zone (IZ)” value [8] was 12 mm, the MIC [9] was 20 mM (≈ 9650 µg/mL) and the “inhibition zone (IZ)” value [26] was 10 mm. For the same compound, the “inhibition zone (IZ)” value [10] was 12 mm, the “inhibition zone (IZ)” value [19] was 10 mm and the “inhibition zone (IZ)” value [11] was 14 mm.
`O=C(O)/C=C/C=C/c1ccc(O)c(O)c1` [DEMETHYLENATED PIPERIC ACID] was tested, and the Activity [1] was “inactive”, the MIC [2] was 10 mM (≈ 2060 µg/mL) and the MIC [4] was 10 mM (≈ 2060 µg/mL). For the same compound, the MIC [6] was 20 mM (≈ 4120 µg/mL), the “inhibition zone (IZ)” value [7] was 15 mm and the “inhibition zone (IZ)” value [12] was 16 mm. The “inhibition zone (IZ)” value [8] was 18 mm, the Activity [9] was “inactive” and the “inhibition zone (IZ)” value [11] was 10 mm.
